Measurements published in paper PMC4201343 (ACS Chemical Biology, 2014).
Residue numbers refer to the chain shown, from its start. “Also recorded” adds a separate entry of the source.

Legend:
HCV NS3h [1] = molecular target: T1, HCV NS3h (Hepatitis C virus genotype 1b, UniProt Q9WMX2); test: FP-based binding assay, NS3h displacement from Cy5-rU15 RNA; design: species or system hepatitis C virus genotype 1b (con1); conditions: IC50 RNA (Cy5-rU15–NS3h complex, RNA:NS3h binding), Figures 1C and 7B titration
T1 sequence (Q9WMX2 1190-1657 limits assumed): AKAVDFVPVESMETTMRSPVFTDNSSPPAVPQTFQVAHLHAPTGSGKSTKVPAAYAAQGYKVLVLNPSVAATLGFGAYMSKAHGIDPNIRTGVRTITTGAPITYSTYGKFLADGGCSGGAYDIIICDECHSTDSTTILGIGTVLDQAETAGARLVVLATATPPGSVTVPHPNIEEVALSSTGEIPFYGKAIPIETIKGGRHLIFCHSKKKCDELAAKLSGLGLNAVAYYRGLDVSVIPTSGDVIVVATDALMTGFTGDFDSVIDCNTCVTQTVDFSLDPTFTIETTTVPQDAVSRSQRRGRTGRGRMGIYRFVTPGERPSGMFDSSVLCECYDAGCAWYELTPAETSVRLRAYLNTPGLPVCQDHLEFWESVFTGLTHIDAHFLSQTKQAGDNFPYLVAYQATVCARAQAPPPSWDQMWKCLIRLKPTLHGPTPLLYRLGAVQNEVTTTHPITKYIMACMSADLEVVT
In short: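 Con1 NS3h bound to 5′-Cy5-labelled rU15 RNA was titrated with test compound. Polarisation was read with excitation 635 nm and emission 667 nm, G-factor from probe-only wells. Values were normalised to DMSO and positive controls and fit to a concentration–response equation (n = 3). IC50 is the concentration reducing complex polarisation by 50%.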

NS3h = molecular target: T2, NS3h (Hepatitis C virus genotype 1b, UniProt Q9WMX2); test: ESI mass spectrometry of ebselen-treated NS3h; design: species or system hepatitis C virus genotype 1b (con1); conditions: 100 μM ebselen, 1 h, RT
T2 sequence (Q9WMX2 1190-1657 limits assumed): T1 sequence (Q9WMX2 1190-1657 limits assumed)
In short: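 Con1 NS3h was incubated 1 h at RT with 100 μM test compound in 10 mM ammonium acetate pH 7.5, 1% DMSO. It was dialysed against 10 mM ammonium acetate (three changes) and diluted to 0.15 mg/mL in 50:50 acetonitrile/water, 0.2% formic acid. Nano-ESI Q-TOF, positive mode, 3 kV, 0.7 μL/min, 10 min acquisition, compared with untreated and DMSO-treated protein.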

[2] = molecular target: NS3 protease (scNS3-NS4A) (Hepatitis C virus, UniProt Q9WMX2); test: Protease assay; format: biochemical; conditions: even at the highest concentrations tested
In short: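 Full-length single-chain NS3-4A at 10 nM, in kit HCV protease buffer without DTT with 5% DMSO, cleaving a 5-carboxyfluorescein-labelled peptide substrate; fluorescence read at 520 nm. Test compound was run as a 7-point two-fold dilution series from 100 μM, in duplicate.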

NS3 ATPase = molecular target: T3, NS3 ATPase (Hepatitis C virus genotype 1b, UniProt Q9WMX2); test: ATPase assay; format: biochemical, hepatitis C virus genotype 1b (con1); conditions: Figure 7B
T3 sequence (Q9WMX2 1190-1657 limits assumed): T1 sequence (Q9WMX2 1190-1657 limits assumed)

E. coli SSB = E. coli SSB (Escherichia coli, UniProt P0AGE0); test: FP-based binding assay with SSB in place of NS3h
Sequence of E. coli SSB (P0AGE0 2-178 limits assumed): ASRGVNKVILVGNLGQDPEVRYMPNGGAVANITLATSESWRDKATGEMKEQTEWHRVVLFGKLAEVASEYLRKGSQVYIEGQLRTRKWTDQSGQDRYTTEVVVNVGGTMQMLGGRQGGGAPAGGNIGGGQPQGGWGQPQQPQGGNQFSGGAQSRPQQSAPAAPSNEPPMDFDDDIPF
In short: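 Fluorescence polarisation assay with E. coli SSB in place of NS3h, using Cy5-dT15 (or Cy5-rU15 for titrations). Screen compounds were pin-transferred to 100 μM final, 1% DMSO. Excitation 635 nm, emission 667 nm; G-factor from probe-only wells. Percent inhibition was normalised to DMSO and to unlabeled dT20 or 100 μM primuline controls.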

NS3h_1b(con1) C289S = molecular target: T4, NS3h_1b(con1) C289S (Hepatitis C virus genotype 1b, UniProt Q9WMX2, C1315S); test: DNA binding, ATP hydrolysis and DNA unwinding assays with C289S NS3h; format: biochemical, hepatitis C virus genotype 1b (con1); conditions: DNA binding, ATP hydrolysis, DNA unwinding
T4 sequence (Q9WMX2 1190-1657 C1315S limits assumed): T1 sequence (Q9WMX2 1190-1657 limits assumed) with C126S

HCV NS3h [3] = molecular target: T1, HCV NS3h; test: FP-based binding assay, NS3h displacement from Cy5-dT15 DNA; design: species or system hepatitis C virus genotype 1b (con1); conditions: for NS3h (% I): percent inhibition of NS3h binding to Cy5-dT15: 100 μM of each compound, 100 µM
In short: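 Fluorescence polarization with Cy5-dT15 and NS3h: excitation 635 nm; parallel and perpendicular emission read at 667 nm; G-factor taken from probe-only wells. % inhibition normalized to DMSO-only (negative) and 200 nM dT20 or 100 μM primuline (positive) controls. Single-point tests at 100 μM. IC50 is the concentration displacing 50% of NS3h from DNA. Reversibility: 10 μM NS3h preincubated 1 h with test compound, then diluted 100–100 000-fold into Cy5-dT15 and compared with untreated controls.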

[4] = system: HCV genotype 2a isolate (JFH1); conditions: 20 μM of each compound; ref Gastaminza et al.[9]; cited from earlier work
NS3h helicase = molecular target: T5, NS3h helicase (Hepatitis C virus genotype 1b, UniProt Q9WMX2); test: Molecular beacon-based helicase; format: biochemical, hepatitis C virus genotype 1b (con1); conditions: IC50 Helicase (DNA unwinding), Figure 7B, no DTT
T5 sequence (Q9WMX2 1190-1657 limits assumed): T1 sequence (Q9WMX2 1190-1657 limits assumed)

NS3h_1b(con1) C279S = molecular target: T6, NS3h_1b(con1) C279S (Hepatitis C virus genotype 1b, UniProt Q9WMX2, C1305S); test: DNA binding, ATP hydrolysis and DNA unwinding assays with C279S NS3h; format: biochemical, hepatitis C virus genotype 1b (con1); conditions: DNA binding, ATP hydrolysis, DNA unwinding
T6 sequence (Q9WMX2 1190-1657 C1305S limits assumed): T1 sequence (Q9WMX2 1190-1657 limits assumed) with C116S

O=c1c2ccccc2[se]n1-c1ccccc1 [Ebselen, 2-phenyl-1,2-benzisoselenazol-3(2H)-one]
IC50 (HCV NS3h [1]): ~1000 nM | number of ebselens bound to NS3h (covalent adducts) (NS3h): 14 | effect on NS3 protease activity (peptide cleavage by full-length NS3) [2]: no effect | IC50 (NS3 ATPase): ~1000 nM | effect on SSB binding to DNA or RNA (E. coli SSB; Cy5-dT15 or Cy5-rU15, Figure 1D titration): no effect; also recorded: did not inhibit | inhibition at 100 µM (E. coli SSB; read-out: SSB (% I): percent inhibition of SSB binding to Cy5-dT15): 3% | sensitivity to ebselen inhibition compared with wild type (NS3h_1b(con1) C289S): neither protein was more or less sensitive | reversibility of NS3h inhibition (HCV NS3h [3]; 10 μM NS3h treated with 10 μM ebselen for 1 h, then diluted to <0.1 μM ebselen): reversible | NS3h (% I): percent inhibition of NS3h binding to Cy5-dT15 (HCV NS3h [3]): 99% | NS3h (% I): percent inhibition of NS3h binding to Cy5-dT15 (HCV NS3h [3]; listed as ebselen): more than 50% | IC50 (HCV NS3h [3]; IC50 DNA (Cy5-dT15–NS3h complex), Figure 1C titration, n = 3): ~1000 nM | reversibility of NS3h inhibition (HCV NS3h [3]; NS3h incubated with 100 μM ebselen, then dialysis): irreversible | HCV (% I): percent inhibition of HCV replication in cells [4]: 83% | IC50 (NS3h helicase): ~1000 nM | sensitivity to ebselen inhibition compared with wild type (NS3h_1b(con1) C279S): neither protein was more or less sensitive
